Our source for the IC50, inhibition and Ratio IC50 values is ChEMBL document CHEMBL4190262, “Tuning of β-glucosidase and α-galactosidase inhibition by generation and in situ screening of a library of pyrrolidine-triazole hybrid molecules” (Eur J Med Chem, 2017).

The target in one test is Alpha-galactosidase (Coffea arabica, UniProt Q42656). As to the kind of experiment: Inhibition of coffee beans alpha-galactosidase using p-nitrophenyl glycopyranoside preincubated for 5 mins followed by substrate addition measured after 20 mins by visible absorption spectroscopic method. In short, it runs like this: (§1)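 IC50 determined only for compounds giving ≥80% inhibition at 1 mM, read from plots of % inhibition versus inhibitor concentration. p-Nitrophenyl glycopyranoside substrate (10 mM solution) at the enzyme's optimal pH, with 0.01–0.5 units/mL enzyme. 5 min rt preincubation with enzyme, then 20 min at 37 °C. Borate stop (pH 9.8), absorbance at 405 nm. Duplicates averaged.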
Sequence of Alpha-galactosidase (Q42656 whole entry): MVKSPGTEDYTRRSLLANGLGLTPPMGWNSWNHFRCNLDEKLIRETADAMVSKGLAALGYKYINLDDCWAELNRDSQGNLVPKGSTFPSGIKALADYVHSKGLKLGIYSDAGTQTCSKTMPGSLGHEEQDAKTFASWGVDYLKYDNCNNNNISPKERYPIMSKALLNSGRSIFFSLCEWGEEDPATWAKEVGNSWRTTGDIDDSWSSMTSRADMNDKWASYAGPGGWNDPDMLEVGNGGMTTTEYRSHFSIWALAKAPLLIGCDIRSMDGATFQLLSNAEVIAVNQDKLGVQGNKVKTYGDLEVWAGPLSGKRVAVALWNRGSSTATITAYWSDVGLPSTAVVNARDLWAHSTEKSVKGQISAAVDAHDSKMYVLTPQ

Test [1] has as its target Alpha-galactosidase (Coffea arabica) (UniProt Q42656). As to the kind of experiment: Inhibition of coffee beans alpha-galactosidase at 50 uM using p-nitrophenyl glycopyranoside preincubated for 5 mins followed by substrate addition measured after 20 mins by visible absorption spectroscopic method relative to control. A digest of the protocol: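 Crude triazoles from in situ CuAAC (ascorbate/CuSO4, 24 h rt, water-diluted) were screened at 50 μM per well, assuming full conversion. Enzyme was coffee bean α-galactosidase at pH 6, 37 °C, with p-nitrophenyl glycoside substrate and 405 nm read-out. Blanks of CuSO4, ascorbate and each alkyne were run.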

Test [2] is described as follows: Selectivity ratio of IC50 for human lysosomal alpha-galactosidase A to IC50 for coffee beans alpha-galactosidase.
The nature of test [3]: Inhibition of almond beta-glucosidase using p-nitrophenyl glycopyranoside preincubated for 5 mins followed by substrate addition measured after 20 mins by visible absorption spectroscopic method. Set-up: species or system Prunus dulcis. In short, it runs like this:
as §1

The target of test [4] is Alpha-galactosidase (Coffea arabica) (UniProt Q42656). As to the kind of experiment: Inhibition of coffee beans alpha-galactosidase at 1 mM using p-nitrophenyl glycopyranoside preincubated for 5 mins followed by substrate addition measured after 20 mins by visible absorption spectroscopic method relative to control. In short, it runs like this:
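Test compound at 1 mM in well. Mix: 0.01–0.5 units/mL enzyme plus 10 mM p-nitrophenyl glycopyranoside (aqueous solution), buffered to the enzyme's optimal pH. Enzyme and inhibitor preincubated 5 min at rt. Substrate then added and incubated 20 min at 37 °C. Stopped with sodium borate (pH 9.8). p-Nitrophenolate read at 405 nm. Duplicates averaged.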

The structures appear in SMILES notation. Some results are limits rather than exact numbers.

Sequence of Alpha-galactosidase (Coffea arabica) (Q42656 16-378 limits assumed): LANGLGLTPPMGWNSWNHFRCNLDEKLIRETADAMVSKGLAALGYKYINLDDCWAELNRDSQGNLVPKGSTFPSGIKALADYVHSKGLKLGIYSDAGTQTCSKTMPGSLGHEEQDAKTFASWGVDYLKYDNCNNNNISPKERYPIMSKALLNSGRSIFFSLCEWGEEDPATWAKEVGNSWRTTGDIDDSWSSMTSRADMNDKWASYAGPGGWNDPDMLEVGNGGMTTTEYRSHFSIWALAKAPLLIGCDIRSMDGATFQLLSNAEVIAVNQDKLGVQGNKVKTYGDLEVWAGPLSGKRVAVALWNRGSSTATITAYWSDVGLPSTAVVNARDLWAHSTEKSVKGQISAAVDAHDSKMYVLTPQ

With `O[C@@H]1[C@H](O)CN[C@@H]1Cn1cc(-c2ccccc2)nn1`, at Alpha-galactosidase, half-maximal inhibition (IC50) was put at 14 µM. Moreover, in test [1], the inhibition – broadly, the percentage by which the read-out fell short of the control – is 62%. Also, the Ratio IC50 in test [2] is 10.

In the case of `O[C@@H]1[C@H](O)CN[C@H]1Cn1cc(-c2ccccc2)nn1`, the IC50 – broadly, the concentration that gives 50% inhibition – in test [3] was 8 µM. The compound further registered an inhibition in test [4] of less than 50%.
